Measurements: ChEMBL document CHEMBL4689842, “EUbOPEN Chemogenomics Library wave 1” (2021)

System: Fibroblast
Experiment: Multiplex assay against human fibroblast
Format: toxicity, cell-based
Procedure, shortened: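 With compound added, live cells were imaged on a CQ1 microscope at 37°C and 5% CO2; staining with Hoechst33342, BioTracker Green Microtubule Cytoskeleton Dye, MitoTracker Red and Annexin V Alexa Fluor 680 had been done at seeding. The CellPathfinder machine-learning gating scheme split cells into Hoechst high-intensity objects or normal cells, normal cells into healthy, pyknosed or fragmented nuclei, and pyknosed cells into mitotic or apoptotic. The tubulin, mitochondrial-mass and membrane-permeability phenotypes are per cents of healthy-nucleus cells.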

[1] = 12 h, 1 µM, compound concentration 1 uM, replicate 1
[2] = 12 h, 1 µM, compound concentration 1 uM, replicate 2
[3] = 12 h, 10 µM, compound concentration 10 uM, replicate 1
[4] = 12 h, 10 µM, compound concentration 10 uM, replicate 2
[5] = 24 h, 1 µM, compound concentration 1 uM, replicate 1
[6] = 24 h, 1 µM, compound concentration 1 uM, replicate 2
[7] = 24 h, 10 µM, compound concentration 10 uM, replicate 1
[8] = 24 h, 10 µM, compound concentration 10 uM, replicate 2

Structure (SMILES): CCc1cccc(CC)c1NC(=O)c1nn(C)c2c1CCc1cnc(Nc3ccc(N4CCN(C)CC4)cc3OC)nc1-2
- Population Apoptotic (%) [1]: 45%
- Population Fragmented Nuclei (%) [1]: 17%
- Population Healthy Nuclei (%) [1]: 47%
- Population Hoechst High Intensity Objects (%) [1]: 9%
- Population Membrane Permeable-Phenotype (%) [1]: 8%
- Population Mitochondria Different-Phenotype (%) [1]: 72%
- Population Mitotic Cells (%) [1]: 54%
- Population Normal (%) [1]: 90%
- Population Pyknosed Nuclei (%) [1]: 34%
- Population Tubulin-Different-Phenotype (%) [1]: 75%
- Total Cell Count [1]: 142
- Population Apoptotic (%) [2]: 50%
- Population Fragmented Nuclei (%) [2]: 54%
- Population Healthy Nuclei (%) [2]: 18%
- Population Hoechst High Intensity Objects (%) [2]: 25%
- Population Membrane Permeable-Phenotype (%) [2]: 0%
- Population Mitochondria Different-Phenotype (%) [2]: 75%
- Population Mitotic Cells (%) [2]: 50%
- Population Normal (%) [2]: 74%
- Population Pyknosed Nuclei (%) [2]: 27%
- Total Cell Count [2]: 59
- Population Apoptotic (%) [3]: 71%
- Population Fragmented Nuclei (%) [3]: 32%
- Population Healthy Nuclei (%) [3]: 46%
- Population Hoechst High Intensity Objects (%) [3]: 11%
- Population Membrane Permeable-Phenotype (%) [3]: 2%
- Population Mitochondria Different-Phenotype (%) [3]: 11%
- Population Mitotic Cells (%) [3]: 28%
- Population Normal (%) [3]: 88%
- Population Pyknosed Nuclei (%) [3]: 20%
- Population Tubulin-Different-Phenotype (%) [3]: 18%
- Total Cell Count [3]: 213
- Population Apoptotic (%) [4]: 20%
- Population Fragmented Nuclei (%) [4]: 51%
- Population Healthy Nuclei (%) [4]: 40%
- Population Hoechst High Intensity Objects (%) [4]: 21%
- Population Membrane Permeable-Phenotype (%) [4]: 3%
- Population Mitochondria Different-Phenotype (%) [4]: 30%
- Population Mitotic Cells (%) [4]: 80%
- Population Normal (%) [4]: 78%
- Population Pyknosed Nuclei (%) [4]: 7%
- Population Tubulin-Different-Phenotype (%) [4]: 23%
- Total Cell Count [4]: 82
- Population Apoptotic (%) [5]: 80%
- Population Fragmented Nuclei (%) [5]: 25%
- Population Healthy Nuclei (%) [5]: 29%
- Population Hoechst High Intensity Objects (%) [5]: 10%
- Population Membrane Permeable-Phenotype (%) [5]: 2%
- Population Mitochondria Different-Phenotype (%) [5]: 89%
- Population Mitotic Cells (%) [5]: 19%
- Population Normal (%) [5]: 89%
- Population Pyknosed Nuclei (%) [5]: 44%
- Population Tubulin-Different-Phenotype (%) [5]: 78%
- Total Cell Count [5]: 140
- Population Apoptotic (%) [6]: 100%
- Population Fragmented Nuclei (%) [6]: 61%
- Population Healthy Nuclei (%) [6]: 11%
- Population Hoechst High Intensity Objects (%) [6]: 30%
- Population Membrane Permeable-Phenotype (%) [6]: 0%
- Population Mitochondria Different-Phenotype (%) [6]: 100%
- Population Mitotic Cells (%) [6]: 0%
- Population Normal (%) [6]: 69%
- Population Pyknosed Nuclei (%) [6]: 27%
- Population Tubulin-Different-Phenotype (%) [6]: 100%
- Total Cell Count [6]: 63
- Population Apoptotic (%) [7]: 72%
- Population Fragmented Nuclei (%) [7]: 37%
- Population Healthy Nuclei (%) [7]: 46%
- Population Hoechst High Intensity Objects (%) [7]: 13%
- Population Membrane Permeable-Phenotype (%) [7]: 4%
- Population Mitochondria Different-Phenotype (%) [7]: 11%
- Population Mitotic Cells (%) [7]: 27%
- Population Normal (%) [7]: 86%
- Population Pyknosed Nuclei (%) [7]: 16%
- Total Cell Count [7]: 262
- Population Apoptotic (%) [8]: 66%
- Population Fragmented Nuclei (%) [8]: 60%
- Population Healthy Nuclei (%) [8]: 35%
- Population Hoechst High Intensity Objects (%) [8]: 20%
- Population Membrane Permeable-Phenotype (%) [8]: 6%
- Population Mitochondria Different-Phenotype (%) [8]: 10%
- Population Mitotic Cells (%) [8]: 33%
- Population Normal (%) [8]: 80%
- Population Pyknosed Nuclei (%) [8]: 3%
- Population Tubulin-Different-Phenotype (%) [8]: 16%
- Total Cell Count [8]: 105
